According to ChEMBL document CHEMBL2380256, “Discovery of novel Jak2-Stat pathway inhibitors with extended residence time on target” (Bioorg Med Chem Lett, 2013):
Each block holds one molecule with its values, some of them ahead of it. Activity calls are given as the source filed them. No cut-off for these calls is given here.

What was measured:
[1] = molecular target: T1, Tyrosine-protein kinase JAK3 (Homo sapiens, UniProt P52333); assay: Inhibition of JAK3 (unknown origin) using biotinylated poly-EY peptide as substrate after 60 mins by HTRF assay
T1 sequence (P52333 whole entry): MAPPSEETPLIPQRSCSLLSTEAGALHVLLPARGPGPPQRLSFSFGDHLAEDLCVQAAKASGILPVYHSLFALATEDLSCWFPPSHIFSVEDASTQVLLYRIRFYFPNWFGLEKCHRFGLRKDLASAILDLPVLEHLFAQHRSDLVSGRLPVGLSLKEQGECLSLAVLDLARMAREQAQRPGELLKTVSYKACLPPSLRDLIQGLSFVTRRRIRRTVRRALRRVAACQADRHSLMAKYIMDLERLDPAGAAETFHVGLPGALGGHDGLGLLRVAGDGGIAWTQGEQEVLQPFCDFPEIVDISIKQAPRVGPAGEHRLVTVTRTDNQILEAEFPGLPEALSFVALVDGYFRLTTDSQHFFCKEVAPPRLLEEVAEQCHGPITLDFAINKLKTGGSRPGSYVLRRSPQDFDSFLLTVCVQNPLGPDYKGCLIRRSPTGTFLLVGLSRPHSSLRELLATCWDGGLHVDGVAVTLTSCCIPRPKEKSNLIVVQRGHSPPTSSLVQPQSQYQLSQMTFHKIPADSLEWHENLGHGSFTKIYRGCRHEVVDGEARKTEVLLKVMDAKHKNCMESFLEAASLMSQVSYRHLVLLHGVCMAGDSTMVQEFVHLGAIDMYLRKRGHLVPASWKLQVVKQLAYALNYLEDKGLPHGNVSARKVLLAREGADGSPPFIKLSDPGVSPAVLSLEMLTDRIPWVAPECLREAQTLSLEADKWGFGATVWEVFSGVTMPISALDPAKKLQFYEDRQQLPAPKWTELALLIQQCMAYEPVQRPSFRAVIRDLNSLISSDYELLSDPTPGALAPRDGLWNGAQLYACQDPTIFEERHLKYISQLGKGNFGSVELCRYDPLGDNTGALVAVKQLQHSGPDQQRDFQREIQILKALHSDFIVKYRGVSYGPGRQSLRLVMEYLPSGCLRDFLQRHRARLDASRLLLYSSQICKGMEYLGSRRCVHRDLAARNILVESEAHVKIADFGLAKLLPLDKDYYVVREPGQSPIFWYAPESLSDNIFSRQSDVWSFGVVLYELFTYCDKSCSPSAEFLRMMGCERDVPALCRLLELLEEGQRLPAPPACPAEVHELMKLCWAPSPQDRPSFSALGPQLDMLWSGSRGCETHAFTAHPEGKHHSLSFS

[2] = molecular target: T2, Tyrosine-protein kinase JAK2 (Homo sapiens, UniProt O60674); assay: Inhibition of JAK2 (unknown origin) using biotinylated TYK2 peptide as substrate after 60 mins
Target sequence in this assay (O60674 whole entry, the tested form may be a part): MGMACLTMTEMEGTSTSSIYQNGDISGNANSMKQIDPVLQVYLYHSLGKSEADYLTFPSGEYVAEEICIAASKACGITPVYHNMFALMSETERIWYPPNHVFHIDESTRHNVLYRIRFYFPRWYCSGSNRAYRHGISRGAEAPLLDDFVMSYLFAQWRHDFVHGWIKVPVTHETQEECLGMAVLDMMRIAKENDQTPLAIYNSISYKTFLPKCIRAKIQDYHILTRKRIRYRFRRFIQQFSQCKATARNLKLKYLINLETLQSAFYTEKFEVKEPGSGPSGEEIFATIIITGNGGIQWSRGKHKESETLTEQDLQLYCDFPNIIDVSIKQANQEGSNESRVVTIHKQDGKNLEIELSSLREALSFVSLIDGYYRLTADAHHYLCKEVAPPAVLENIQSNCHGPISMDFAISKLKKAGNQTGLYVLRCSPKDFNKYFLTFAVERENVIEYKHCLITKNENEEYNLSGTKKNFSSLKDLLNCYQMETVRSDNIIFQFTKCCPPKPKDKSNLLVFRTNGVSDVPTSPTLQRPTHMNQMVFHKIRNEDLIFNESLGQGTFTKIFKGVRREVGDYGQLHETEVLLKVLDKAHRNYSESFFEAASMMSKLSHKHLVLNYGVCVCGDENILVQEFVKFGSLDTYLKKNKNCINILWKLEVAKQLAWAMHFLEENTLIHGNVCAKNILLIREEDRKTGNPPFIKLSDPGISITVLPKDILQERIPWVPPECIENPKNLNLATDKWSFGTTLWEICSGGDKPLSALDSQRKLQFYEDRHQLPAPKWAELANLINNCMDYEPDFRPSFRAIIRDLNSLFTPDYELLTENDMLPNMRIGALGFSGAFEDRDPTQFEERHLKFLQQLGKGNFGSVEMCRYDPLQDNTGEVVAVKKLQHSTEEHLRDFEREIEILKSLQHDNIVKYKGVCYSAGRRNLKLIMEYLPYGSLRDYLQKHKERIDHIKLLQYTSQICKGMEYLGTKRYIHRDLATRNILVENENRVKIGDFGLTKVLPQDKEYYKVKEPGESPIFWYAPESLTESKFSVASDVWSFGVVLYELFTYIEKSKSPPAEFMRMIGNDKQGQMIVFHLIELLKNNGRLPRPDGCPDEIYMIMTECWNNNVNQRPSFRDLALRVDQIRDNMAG

[3] = Growth inhibition of mouse BA/F3 cells transfected with JAK3 TEL domain after 24 hrs by Alamar Blue assay; assay type: functional, cell-based; conditions: BaF3, 24 h, read-out: GI50
[4] = Growth inhibition of mouse BA/F3 cells transfected with JAK2 TEL domain after 24 hrs by Alamar Blue assay; assay type: functional; conditions: BaF3, 24 h
[5] = Growth inhibition of human UKE1 cells harboring JAK2 V617F mutant after 2 days by [3H]-thymidine incorporation assay; assay type: functional
[6] = system: SET-2; assay: Growth inhibition of human SET2 harboring JAK2 V617F mutant after 24 hrs by Alamar Blue assay; assay type: functional; conditions: SET-2, 24 h
[7] = species on record: Homo sapiens; assay: Selectivity ratio of IC50 for JAK3 (unknown origin) to IC50 for JAK2 (unknown origin)
In short: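 Jak2 and Jak3 enzyme IC50s determined at 5 mM ATP; the ratio is the Jak3 IC50 divided by the Jak2 IC50.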

[8] = Total plasma concentration in nude mouse allografted with mouse Ba/F3 cells expressing JAK2 TEL domain at 5 mg/kg, po qd measured at 8 hrs; assay type: ADME, organism-based, BaF3; design: dose 5 mg/kg, route oral
In short: (§1)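 Female nude mice implanted intravenously with Ba/F3 TEL-JAK2 cells on day 0 and dosed orally on day 10. Total plasma drug concentration was measured at the stated times post-dose, averaged over n = 3 per dose and time point.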

[9] = Total plasma concentration in nude mouse allografted with mouse Ba/F3 cells expressing JAK2 TEL domain at 10 mg/kg, po qd measured at 8 hrs; assay type: ADME, organism-based, BaF3; design: dose 10 mg/kg, route oral; in short: as §1
[10] = Total plasma concentration in nude mouse allografted with mouse Ba/F3 cells expressing JAK2 TEL domain at 5 mg/kg, po qd measured at 6 hrs; assay type: ADME, organism-based, BaF3; design: dose 5 mg/kg, route oral; in short: as §1
[11] = Total plasma concentration in nude mouse allografted with mouse Ba/F3 cells expressing JAK2 TEL domain at 5 mg/kg, po qd measured at 2 hrs; assay type: ADME, organism-based, BaF3; design: dose 5 mg/kg, route oral; in short: as §1
[12] = Total plasma concentration in nude mouse allografted with mouse Ba/F3 cells expressing JAK2 TEL domain at 10 mg/kg, po qd measured at 2 hrs; assay type: ADME, organism-based, BaF3; design: dose 10 mg/kg, route oral; in short: as §1
[13] = Total plasma concentration in nude mouse allografted with mouse Ba/F3 cells expressing JAK2 TEL domain at 10 mg/kg, po qd measured at 6 hrs; assay type: ADME, organism-based, BaF3; design: dose 10 mg/kg, route oral; in short: as §1
[14] = system: Mus musculus; assay: In vivo inhibition of JAK2 TEL domain (unknown origin) transfected in mouse Ba/F3 cells allografted in nude mouse assessed as inhibition of STAT5 phosphorylation at 5 mg/kg, po qd measured at 8 hrs relative to vehicle-treated control; assay type: functional; conditions: BaF3, 8 h
In short: (§2)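 Female nude mice implanted intravenously with Ba/F3 TEL-JAK2 cells on day 0 and given a single oral dose on day 10. pStat5 was measured at the stated times post-dose. % inhibition was scaled between vehicle and a control inhibitor as maximum and minimum, with n = 3 per dose and time point, reported as mean ±SD.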

[15] = system: Mus musculus; assay: In vivo inhibition of JAK2 TEL domain (unknown origin) transfected in mouse Ba/F3 cells allografted in nude mouse assessed as inhibition of STAT5 phosphorylation at 10 mg/kg, po qd measured at 8 hrs relative to vehicle-treated control; assay type: functional; conditions: BaF3, 8 h; in short: as §2
[16] = Fraction unbound in nude mouse plasma allografted with mouse Ba/F3 cells expressing JAK2 TEL domain at 5 to 10 mg/kg, po qd after 6 hrs; assay type: ADME, organism-based, BaF3; design: dose 5-10 mg/kg, route oral
[17] = system: Mus musculus; assay: In vivo inhibition of JAK2 TEL domain (unknown origin) transfected in mouse Ba/F3 cells allografted in nude mouse assessed as inhibition of STAT5 phosphorylation at 5 mg/kg, po qd after 6 hrs; assay type: functional, organism-based; design: dose 5 mg/kg; conditions: BaF3; in short: as §2
[18] = system: Mus musculus; assay: In vivo inhibition of JAK2 TEL domain (unknown origin) transfected in mouse Ba/F3 cells allografted in nude mouse assessed as inhibition of STAT5 phosphorylation at 10 mg/kg, po qd after 6 hrs relative to vehicle-treated control; assay type: functional; conditions: BaF3, 6 h; in short: as §2
[19] = molecular target: T2, Tyrosine-protein kinase JAK2; assay: Inhibition of JAK2 TEL domain (unknown origin) transfected in mouse Ba/F3 cells; assay type: cell-based; conditions: baf3
Target sequence in this assay (O60674 whole entry, looked up, the tested form may be a part): as the sequence (O60674 whole entry, the tested form may be a part) above

[20] = molecular target: T1, Tyrosine-protein kinase JAK3; assay: Inhibition of JAK3 TEL domain (unknown origin) transfected in mouse Ba/F3 cells; assay type: cell-based, BaF3
[21] = system: Hepatocyte; assay: Metabolic stability in human hepatocytes measured per 10^6 cells; assay type: ADME, cell-based
[22] = Volume of distribution at steady state in beagle dog at 5 mg/kg, po and 2.5 mg/kg, iv; assay type: ADME, organism-based, Canis lupus familiaris; conditions: in vivo, read-out: Vdss
In short: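 Male Beagle dogs. Oral 5 mg/kg in 0.1% HPMC; intravenous 2.5 mg/kg in HP-β-CD.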

[23] = Volume of distribution at steady state in CD1 mouse at 10 mg/kg, po and 3 mg/kg, iv; assay type: ADME, organism-based; conditions: in vivo, read-out: Vdss
In short: (§3)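 Single-dose PK: female CD-1 mice and male Han Wistar rats, 10 mg/kg po in 0.1% HPMC and 3 mg/kg iv in DMA/PEG/saline 40/40/20.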

[24] = Volume of distribution at steady state in Han Wistar rat at 10 mg/kg, po and 3 mg/kg, iv; assay type: ADME, organism-based; conditions: in vivo, read-out: Vdss
[25] = Clearance in beagle dog at 5 mg/kg, po and […] mg/kg, iv; assay type: ADME, organism-based, Canis lupus familiaris; conditions: in vivo, 2.5 mg/kg
[26] = Clearance in CD1 mouse at 10 mg/kg, po and 3 mg/kg, iv; assay type: ADME, organism-based; conditions: in vivo; in short: as §3
[27] = Clearance in Han Wistar rat at 10 mg/kg, po and 3 mg/kg, iv; assay type: ADME, organism-based; conditions: in vivo; in short: as §3
[28] = AUC in CD1 mouse at 10 mg/kg, po and 3 mg/kg, iv; assay type: ADME, organism-based; conditions: plasma; in short: as §3
[29] = AUC in Han Wistar rat at 10 mg/kg, po and 3 mg/kg, iv; assay type: ADME, organism-based; conditions: plasma; in short: as §3
[30] = Oral bioavailability in CD1 mouse at 10 mg/kg; assay type: ADME, organism-based; conditions: in vivo
In short: (§4)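 Oral bioavailability in female CD-1 mice and male Han Wistar rats: 10 mg/kg po (0.1% HPMC) versus 3 mg/kg iv (DMA/PEG/saline 40/40/20). %F = (AUCpo × DoseIV)/(AUCIV × Dosepo) × 100.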

[31] = Oral bioavailability in Han Wistar rat at 10 mg/kg; assay type: ADME, organism-based; conditions: in vivo; in short: as §4
[32] = molecular target: T2, Tyrosine-protein kinase JAK2; assay: Competitive inhibition of JAK2 (unknown origin)
Target sequence in this assay (O60674 whole entry, the tested form may be a part): as above

IC50 [1]: 262 nM
IC50 [2]: 6 nM
Structure (SMILES): Cc1cc(Nc2nc(N[C@@H](C)c3ccc(F)cn3)c(Cl)c(N3CCOCC3)n2)[nH]n1

IC50 [1]: 262 nM
IC50 [2]: 6 nM
Structure (SMILES): Cc1cc(Nc2nc(N[C@@H](C)c3ccc(F)cn3)c(F)c(N3CCOCC3)n2)n[nH]1
GI50 [3]: 850 nM
GI50 [4]: 19 nM

IC50 [1]: 45 nM
IC50 [2]: 4 nM
Structure (SMILES): Cc1cc(Nc2nc(O[C@@H](C)c3ncc(F)cc3F)c(F)c(N3CCOCC3)n2)n[nH]1
GI50 [5]: 30 nM
GI50 [6]: 18 nM
GI50 [3]: 430 nM
GI50 [4]: 10 nM

Ratio IC50 [7]: > 10
Structure (SMILES): Cc1cc(Nc2cc(N3CCOCC3)nc(N[C@@H](C)c3ncc(F)cn3)n2)n[nH]1

IC50 [1]: 4 nM
IC50 [2]: 3 nM
Structure (SMILES): Cc1cc(Nc2nc(N[C@@H](C)c3ccc(F)cn3)c(F)c(N3CCS(=O)(=O)CC3)n2)n[nH]1
GI50 [3]: 270 nM

concentration at 8 h [8]: 55 ng/mL
concentration at 8 h [9]: 123 ng/mL
concentration at 6 h [10]: 98 ng/mL
concentration at 2 h [11]: 228 ng/mL
concentration at 2 h [12]: 376 ng/mL
concentration at 6 h [13]: 248 ng/mL
fraction unbound at 6 h [16]: 0.06
IC50 [19]: 7 nM
IC50 [20]: 370 nM
Stability [21]: 5.2 µL/min/1e6 cells
Vd [22]: 2.5 L/kg
Vd [23]: 2.9 L/kg
Vd [24]: 3.1 L/kg
clearance [25]: 14 mL/min/kg
clearance [26]: 18 mL/min/kg
clearance [27]: 12 mL/min/kg
AUC [28]: 13.3 µM·h
AUC [29]: 17.7 µM·h
bioavailability [30]: 64%
bioavailability [31]: 51%
Ki [32]: 1.41 nM
IC50 [1]: 8 nM
IC50 [2]: 3 nM
Structure (SMILES): Cc1cc(Nc2nc(N[C@@H](C)c3ncc(F)cc3F)c(F)c(N3CCOCC3)n2)n[nH]1
inhibition in vivo at 5 mg/kg [14]: 50%
inhibition in vivo at 10 mg/kg [15]: 70%
inhibition [17]: Active
inhibition in vivo at 10 mg/kg [18]: > 80%
GI50 [5]: 22 nM
GI50 [6]: 14 nM
GI50 [3]: 300 nM
GI50 [4]: 8 nM

IC50 [1]: 229 nM
IC50 [2]: 3 nM
Structure (SMILES): Cc1cc(Nc2nc(N[C@@H](C)c3ncc(F)cn3)c(F)c(N3CCOCC3)n2)[nH]n1

IC50 [1]: 11200 nM
IC50 [2]: 37 nM
Structure (SMILES): COc1cc(Nc2nc(N[C@@H](C)c3ncc(F)cn3)c(F)c(N3CCOCC3)n2)n[nH]1
GI50 [3]: 9400 nM
GI50 [4]: 160 nM
